# Screens from PubChem BioAssay.
# The sample as a whole holds a higher share of hits than the screen did.
# Ecoli WT growth: blocks growth of wild type E. coli BW25113 | E. coli BW25113 growth inhibition, OD600 | inhibition, % at 10 µM | hit rate 0.05% among 20,000 | AID 552; in the data active means inhibition above about 40%;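 further: bacteria exposed to compound for 20 hours at 37 °C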
#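 Material: bacterial strain in a whole-cell growth screen; Amount: inoculum from a 1:1000 dilution of a 1.5 h subculture; Buffer or medium: LB plus kanamycin 50 µg/mL; Dosing: one dose, 10 µM final; Times: compound exposure of 20 h at 37 °C; Measured by: absorbance at 615 nm as a measure of bacterial growth.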
# * marks the source's active call; other numbers are inactive results.
SMILES,Ecoli WT growth
NCC1(CC(=O)O)CCCCC1,7
CC12CCCCC1=[N+]([O-])CN2O (configuration not stated),-2
CCOC(=O)N(C)c1ccc(C(O)(C(=O)OCC)C(F)(F)F)cc1 (configuration not stated),-16
Cc1cnn(C2CCN(C)CC2)c1N,-1
CN(C)[C@@H]1C(=O)C(C(N)=O)=C(O)[C@@]2(O)C(=O)C3=C(O)c4c(O)cccc4[C@@](C)(O)[C@H]3[C@H](O)[C@@H]12,40*
